Rows were chosen to be rich in hits. Some 1.8% of all compounds tested hit in one or more screens of this group.
Runt-SMMHC FRET: inhibitors of human RUNX1 Runt domain binding to CBFb-SMMHC; inhibition, % at 20 µM; 220,000 tested, 0.74% active; Cerulean-Runt/Venus-CBFb-SMMHC FRET ratio 530/480, 1 h;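 active = mean inhibition across duplicate retests at 20 µM reaching about 50%, limit read from the data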;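 also: 0% = DMSO wells and 100% = wells with excess untagged CBFb-SMMHC; inhibitors lower the FRET ratio by blocking Runt binding to CBFb-SMMHC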
Target sequence (Q01196 whole entry, looked up, the tested form may be a part): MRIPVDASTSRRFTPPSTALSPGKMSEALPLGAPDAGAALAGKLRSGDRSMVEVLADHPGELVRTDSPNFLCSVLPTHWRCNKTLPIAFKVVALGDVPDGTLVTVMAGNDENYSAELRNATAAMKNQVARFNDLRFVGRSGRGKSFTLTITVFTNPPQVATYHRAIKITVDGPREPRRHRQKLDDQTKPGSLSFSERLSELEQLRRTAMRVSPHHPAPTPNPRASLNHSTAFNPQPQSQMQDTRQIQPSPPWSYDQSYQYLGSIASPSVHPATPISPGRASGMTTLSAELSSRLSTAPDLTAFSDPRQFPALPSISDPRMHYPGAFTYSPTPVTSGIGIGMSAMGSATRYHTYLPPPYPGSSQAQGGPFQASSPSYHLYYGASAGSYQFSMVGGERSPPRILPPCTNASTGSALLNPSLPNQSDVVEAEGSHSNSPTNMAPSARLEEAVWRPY
Target sequence (Q13951 whole entry, looked up, the tested form may be a part): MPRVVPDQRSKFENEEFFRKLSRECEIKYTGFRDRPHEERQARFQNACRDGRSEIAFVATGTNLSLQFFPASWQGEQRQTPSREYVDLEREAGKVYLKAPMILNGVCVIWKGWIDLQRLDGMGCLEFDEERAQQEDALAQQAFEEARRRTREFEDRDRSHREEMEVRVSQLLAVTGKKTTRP
Hck Nef HTS: inhibitors of human Hck kinase activated by Nef | inhibition, % at 20 µM | Recombinant Hck-YEEI plus Nef, Z-Lyte FRET kinase assay | 220,000 tested, 0.68% active | P08631;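 active = Hck-Nef kinase inhibition above about 50%, limit read from the data; inactive = inhibition below that limit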;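 also: 0% = DMSO with Hck plus Nef and 100% = Hck alone without Nef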
Runt-CBFb FRET: blocks binding of human RUNX1 Runt domain to CBFb; 220,000 tested, 0.46% active; Cerulean-Runt/Venus-CBFb FRET ratio 530/480, 1 h; inhibition, % at 20 µM; Q01196+Q13951;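 active = inhibition over about 50% at 20 µM in the single-dose screen, limit read from the data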;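 also: 0% = DMSO wells and 100% = excess unlabeled CBFb competitor control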
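Assay system: Cerulean-Runt domain fusion protein, energy donor; Signal: fluorescence energy transfer, 422 nm excitation, 530/480 nm emission; Timing: 1 h compound exposure, room temperature; Control set: unlabeled CBFb; Medium: Tris buffer pH 7.5 with salts and BSA; Compound: single test concentration of 20 µM, 1% DMSO final; Probe or stimulus: Venus-CBFb 100 nM.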
RanGTP-Impb inh: disruptors of Ran-importin-beta complex formation – biochemical, FRET, CFP-Ran, YFP-importin-beta, homogeneous, primary screen; cell-free CFP-Ran/YFP-importin-beta FRET ratio; inhibition, % (no concentration beside the values); 300,000 tested, 1.1% active;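 active = more than half of the replicate wells show a fall in the fluorescence ratio signal beyond about 16%, limit read from the data, passing the limit was not always enough; inconclusive = exactly half of the replicate wells pass the set limit; inactive = fewer than half of replicates pass the limit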;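 also: 0% = DMSO wells and 100% = Ran loaded with GDP instead of GTP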
* = called active by the depositor.

Screening COC(=O)Cc1[nH]nc2c1C(c1c[nH]c3ccccc13)C(C#N)=C(N)O2 (stereo unspecified) returned Runt-SMMHC FRET 2, Hck Nef HTS 6, Runt-CBFb FRET 12 and RanGTP-Impb inh 45*.
O=C(CC1C(=O)NCCN1Cc1ccc(F)c(F)c1)NCCCn1ccnc1 (stereo unspecified) was read as Runt-SMMHC FRET -2, Hck Nef HTS 21, Runt-CBFb FRET 1 and RanGTP-Impb inh 1.
Screening O=C(CNC(=O)OCc1ccccc1)Oc1ccc2ccc(=O)oc2c1 returned RanGTP-Impb inh 13.
Screening NS(=O)(=O)c1ccc(NC(=O)c2ccccc2C(=O)N2CCCCC2)cc1 returned Runt-SMMHC FRET 0, Hck Nef HTS 0, Runt-CBFb FRET 1 and RanGTP-Impb inh 3.
For Cc1cc(C)nc(N(C#N)Cc2ccc(Cl)cc2)n1 the results were Runt-SMMHC FRET 1, Hck Nef HTS 17, Runt-CBFb FRET 1 and RanGTP-Impb inh -1.
Screening Cc1cccn2c(=O)c(/C=C(\C#N)S(=O)(=O)c3ccccc3)c(N3CCC(C(N)=O)CC3)nc12 returned Runt-SMMHC FRET -14, Hck Nef HTS 0, Runt-CBFb FRET -7 and RanGTP-Impb inh 10.
For Cc1nn(-c2ccccc2)nc1C(=O)c1c(C)[nH]n(-c2ccccc2)c1=O the results were Runt-SMMHC FRET -6, Hck Nef HTS 4, Runt-CBFb FRET 2 and RanGTP-Impb inh 4.
For Cc1csc(NC(=O)c2cc3c(s2)-c2ccccc2OC3)n1 the results were Runt-SMMHC FRET -12, Hck Nef HTS 28, Runt-CBFb FRET 2 and RanGTP-Impb inh 49*.
For Nc1c(C(=O)NCc2ccco2)c2nc3ccccc3nc2n1CCc1ccccc1F the results were Hck Nef HTS 35, Runt-CBFb FRET 30 and RanGTP-Impb inh 50*.
Screening CCCn1c(C)cc(C(=O)COC(=O)c2nccnc2N)c1C returned Runt-SMMHC FRET 7, Hck Nef HTS 27, Runt-CBFb FRET 11 and RanGTP-Impb inh 25*.
COc1ccc(/C(O)=C2/C(=O)C(=O)N(CCN3CCOCC3)C2c2ccccn2)cc1OC (stereo unspecified) was read as Runt-SMMHC FRET 12, Hck Nef HTS 1, Runt-CBFb FRET 1 and RanGTP-Impb inh 29*.
For Cc1ccc(-c2cn3nc(-c4ccccc4)c(-c4ccccc4)nc3n2)cc1 the results were Runt-SMMHC FRET 81, Hck Nef HTS -24, Runt-CBFb FRET 2 and RanGTP-Impb inh 90*.
Cc1cc(C(=O)O)ccc1-n1c(C)cc(/C=C2\SC(=O)NC2=O)c1C was read as RanGTP-Impb inh 3.
Screening O=C(O)/C=C/C(=O)Nc1cccc(C(F)(F)F)c1 returned Runt-SMMHC FRET 4, Hck Nef HTS 0, Runt-CBFb FRET 4 and RanGTP-Impb inh 0.
COc1ccc2c(c1)c1nc3ccccc3nc1n2CCn1c(=O)oc2ccccc21 was read as Runt-SMMHC FRET -20, Hck Nef HTS 8, Runt-CBFb FRET -6 and RanGTP-Impb inh -7.
`CCn1cc(S(=O)(=O)Nc2cc(C(=O)OC)ccc2C)cn1` gave RanGTP-Impb inh 32*.
COc1ccc(-c2cc(C(=O)OCC(=O)Nc3cc(C)on3)c3ccccc3n2)cc1OC was read as Runt-SMMHC FRET -21, Hck Nef HTS 1, Runt-CBFb FRET 4 and RanGTP-Impb inh 90*.
`Cn1cc(Cl)c(/C(N)=N/OC(=O)c2ccccc2C(F)(F)F)n1` gave RanGTP-Impb inh -1.
`CCOc1ccc(CN2CCN(Cc3cc4ccccc4[nH]3)CC2CCO)cc1` (stereo unspecified) gave Runt-SMMHC FRET -7, Hck Nef HTS 17, Runt-CBFb FRET 4 and RanGTP-Impb inh 21*.
COc1cc2c(ccc3cc(OC)c(OC)c(O)c32)cc1O was read as Runt-SMMHC FRET 10, Hck Nef HTS 67*, Runt-CBFb FRET 9 and RanGTP-Impb inh inconclusive.
Screening Nc1ccc(-c2nc3ccc(C(=O)O)cc3s2)cc1 returned Runt-SMMHC FRET 86*, Hck Nef HTS 115*, Runt-CBFb FRET 36 and RanGTP-Impb inh -6.
O=C(CN1C(=O)/C(=C\C=C\c2ccccc2)SC1=S)Nc1ccc(F)cc1 was read as Runt-SMMHC FRET -7, Hck Nef HTS 4, Runt-CBFb FRET 0 and RanGTP-Impb inh -28.
For COc1cccc(Nc2ccccc2C(=O)O)c1 the results were Runt-SMMHC FRET 1, Hck Nef HTS 13, Runt-CBFb FRET 0 and RanGTP-Impb inh 2.
For O=S(=O)(Nc1nc2ccccc2nc1Nc1ccc(N2CCOCC2)cc1)c1cc(Cl)ccc1Cl the results were Runt-SMMHC FRET -7, Hck Nef HTS -1, Runt-CBFb FRET 2 and RanGTP-Impb inh 37*.
`CC(=O)c1c(N2CCN(CCO)CC2)nc(=S)n(-c2ccccc2)c1C` gave Runt-SMMHC FRET 92*, Hck Nef HTS 12, Runt-CBFb FRET 65* and RanGTP-Impb inh 62*.
Screening CCn1nc(NC(=O)Cc2ccc(OC)cc2)c2cc3cc(C)ccc3nc21 returned Runt-SMMHC FRET 39, Hck Nef HTS -6, Runt-CBFb FRET 22 and RanGTP-Impb inh 19*.
Screening O=C(NCc1cccnc1)c1cc2ccccc2oc1=O returned Runt-SMMHC FRET -1, Hck Nef HTS 0, Runt-CBFb FRET 4 and RanGTP-Impb inh inconclusive.
`COc1ccc(/C=C2\Oc3cc(OC(=O)N4CCOCC4)ccc3C2=O)cc1` gave Runt-SMMHC FRET -1, Hck Nef HTS -4, Runt-CBFb FRET -18 and RanGTP-Impb inh 22*.
`C(=N\n1cnnc1)/c1ccc(N2CCOCC2)s1` gave Runt-SMMHC FRET 70*, Hck Nef HTS 1, Runt-CBFb FRET 28 and RanGTP-Impb inh 10.
CN(C)CCNC(=O)c1cc2c(s1)-c1ccccc1OC2 was read as Runt-SMMHC FRET 10, Hck Nef HTS 8, Runt-CBFb FRET 4 and RanGTP-Impb inh 2.
For Cc1ccc(S(=O)(=O)/C(C#N)=C/c2c(N3CCC(C(N)=O)CC3)nc3ccccn3c2=O)cc1 the results were Runt-SMMHC FRET -7, Hck Nef HTS -17, Runt-CBFb FRET -2 and RanGTP-Impb inh 34*.
`CC1(C)CC(Nc2ccc(Nc3ccccc3)cc2)CC(C)(C)N1` gave Runt-SMMHC FRET 0, Hck Nef HTS -83, Runt-CBFb FRET 5 and RanGTP-Impb inh -1.
For Cc1ccccc1-n1c2nc(=O)n(C)c(=O)c-2cc2ccccc21 the results were Runt-SMMHC FRET 81*, Hck Nef HTS 49, Runt-CBFb FRET 12 and RanGTP-Impb inh 136*.
CCN(CC)c1ccc(NC(=O)Cn2c(C(C)NC(=O)c3ccccc3)nc3ccccc32)cc1 (stereo unspecified) was read as Runt-SMMHC FRET 3, Hck Nef HTS 15, Runt-CBFb FRET 6 and RanGTP-Impb inh -2.
For CCN(CC)c1ccc2cc(-c3nnc(-c4ccncc4)o3)c(=O)oc2c1 the results were Runt-SMMHC FRET 63*, Hck Nef HTS -13 and Runt-CBFb FRET 18.
Cc1ccccc1NC(=O)CSc1nnc(C)c2ccccc12 was read as RanGTP-Impb inh 1.
Screening CNS(=O)(=O)c1ccc2c3c(cccc13)C(=O)N2C returned RanGTP-Impb inh 5.
CCCCC(=O)Nc1nn(C)c2nc3c(C)cccc3cc12 was read as Runt-SMMHC FRET 43, Hck Nef HTS 7, Runt-CBFb FRET 22 and RanGTP-Impb inh 8.

Screens deposited in PubChem by several laboratories.
